These results are taken from ChEMBL document CHEMBL5252546, “Salutaxel, a Conjugate of Docetaxel and a Muramyl Dipeptide (MDP) Analogue, Acts as Multifunctional Prodrug That Inhibits Tumor Growth and Metastasis” (J Med Chem, 2018).

Calls of active or inactive are those of the source. The calls are words filed in the database; no cut-off is given here.

Data set [1] deals with 4T1. Briefly: Antitumor activity against mouse 4T1 cells implanted in BALB/c mouse assessed as decrease in lung injury at 5 to 20 mg/kg,iv administrated once per week for 4 weeks by H and E staining based assay. The data set is classed as functional, organism-based. As to conditions: dose 5-20 mg/kg.
Data set [2] deals with 4T1. Description: Antitumor activity against mouse 4T1 cells implanted in BALB/c mouse assessed as decrease in lung Ly-6G expression level at 5 to 20 mg/kg,iv administrated once per week for 4 weeks by immunohistochemistry analysis. It counts as functional, organism-based. The conditions noted are these: dose 5-20 mg/kg.
Data set [3] deals with 4T1. Description: Antitumor activity against mouse 4T1 cells implanted in BALB/c mouse assessed as decrease in lung metastasis at 5 to 20 mg/kg,iv administrated once per week for 4 weeks by H and E staining based assay. It counts as functional, organism-based. As to conditions: dose 5-20 mg/kg.
For data set [4], the system named is 4T1. Description: Antitumor activity against mouse 4T1 cells implanted in BALB/c mouse assessed as decrease in lung TSP-1 expression level at 5 to 20 mg/kg,iv administrated once per week for 4 weeks by immunohistochemistry analysis. The conditions noted are these: dose 5-20 mg/kg. The data set is classed as functional, organism-based.
Data set [5] in a line: Toxicity in BALB/c mouse xenografted with mouse 4T1 cells assessed as decrease in body weight at 4 mg/kg,iv administrated with docetaxel combination once per week for 4 weeks. The data set is classed as organism-based. As to conditions: in vivo, 672 h. The essentials:
(§1)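 4T1 mammary fat-pad model in BALB/c mice. Doxorubicin (4 mg/kg) was given alone or co-administered with the conjugate or its parent taxane, with iv saline vehicle. Readouts were body weight, tumour volume, tumour weight, lung metastatic nodules and lung metastasis score. Mean ± SEM, n = 10; ANOVA and Student's t test.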

Data set [6] in a line: Toxicity in BALB/c mouse xenografted with mouse 4T1 cells assessed as decrease in body weight at 4 mg/kg,iv administrated once per week for 4 weeks. It counts as organism-based. The conditions noted are these: in vivo, 672 h.
Data set [7] has as its system 4T1. Briefly: Antitumor activity against mouse 4T1 cells xenografted with BALB/c mouse assessed as decrease in lung metastasis at 4 mg/kg,iv administrated once per week for 4 weeks. The data set is classed as functional, organism-based.
Data set [8] can be described thus: Toxicity in BALB/c mouse xenografted with mouse 4T1 cells assessed as decrease in body weight at 4 mg/kg,iv administrated combination with compound 3 once per week for 4 weeks. It counts as organism-based. As to conditions: in vivo, 672 h. Summed up:
as §1

The subject of data set [9] is 4T1. Briefly: Antitumor activity against mouse 4T1 cells xenografted with BALB/c mouse assessed as decrease in tumor weight at 4 mg/kg,iv administrated once per week for 4 weeks. It counts as functional, organism-based.

As to `CC(=O)O[C@@]12CO[C@@H]1C[C@H](O)[C@@]1(C)C(=O)[C@H](O)C3=C(C)[C@@H](OC(=O)[C@H](OC(=O)CCC(=O)NCCCC[C@H](NC(=O)CC[C@@H](NC(=O)[C@H](C)NC(=O)/C=C/c4ccc(F)cc4Cl)C(N)=O)C(N)=O)[C@@H](NC(=O)OC(C)(C)C)c4ccccc4)C[C@@](O)([C@@H](OC(=O)c4ccccc4)[C@H]21)C3(C)C`, the Activity result in data set [1] and in data set [3] was “Dose-Dependent Effect” in each case. Further, the outcome in [2] and in data set [4] was Active.

For `COc1cccc2c1C(=O)c1c(O)c3c(c(O)c1C2=O)C[C@@](O)(C(=O)CO)C[C@@H]3O[C@H]1C[C@H](N)[C@H](O)[C@H](C)O1` [DOXORUBICIN], the Activity entry in data set [5], in [6] and in data set [8] was “Toxic” each time. Further, the result in data set [7] and in data set [9] was Active.
